Test [1] deals with Bel-7402. The experiment in a line: Cell cycle arrest in human Bel7402 cells assessed as accumulation at G2/M phase at 0.6 uM after 48 hrs by propidium iodide staining-based FACS analysis (reference value: 12.60 %). The format is functional. The method in brief:
(§1)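 Bel-7402 cells seeded at 5.0 × 10³ cells/well and incubated 24 h at 37 °C, then exposed to test compound or DMSO solvent control for 48 h. Cells fixed in 70% ethanol, RNase-treated, PI-stained; DNA content of nuclei measured by flow cytometry.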
On the technique in general: In flow cytometry, cells or beads pass a laser one at a time.

In test [2] the test system is Bel-7402. The test is described as follows: Induction of apoptosis in human Bel7402 cells assessed as early and late apoptotic cells at 0.15 uM after 2 days by Annexin-V/FITC-propidium iodide staining-based flow cytometry (reference value: 4.8 %). The format is functional.
The subject of test [3] is Bel-7402. The test is described as follows: Cell cycle arrest in human Bel7402 cells assessed as accumulation at S phase at 0.3 uM after 48 hrs by propidium iodide staining-based FACS analysis (reference value: 39.17 %). In kind it is functional. The method in brief:
as §1

Test [4] deals with Bel-7402. The experiment in a line: Induction of apoptosis in human Bel7402 cells assessed as early apoptotic cells at 0.15 uM after 2 days by Annexin-V/FITC-propidium iodide staining-based flow cytometry (reference value: 2.6 %). The format is functional.
Test [5] has as its system Bel-7402. The experiment in a line: Induction of apoptosis in human Bel7402 cells assessed as increase in Bax expression after 48 hrs by Western blotting analysis. In kind it is functional, cell-based. The method in brief:
(§2)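 Bel-7402 cells treated with vehicle control or compound at 0.15, 0.3 or […] (so in the source). Lysates at […] protein per lane (so in the source) separated by 10% SDS-PAGE, transferred to nitrocellulose and immunoblotted, with β-actin measured as reference. Significance vs. vehicle control marked at P < 0.05 and P < 0.01.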
A general note: A western blot detects proteins with antibodies after separation by electrophoresis.

Test [6] relates to Bel-7402. The experiment in a line: Cell cycle arrest in human Bel7402 cells assessed as accumulation at G1 phase at 0.6 uM after 48 hrs by propidium iodide staining-based FACS analysis (reference value: 48.23 %). The format is functional. The method, boiled down:
as §1

For test [7], the system named is Bel-7402. The experiment in a line: Cell cycle arrest in human Bel7402 cells assessed as accumulation at G2/M phase at 0.15 uM after 48 hrs by propidium iodide staining-based FACS analysis (reference value: 12.60 %). In kind it is functional. The method in brief: as §1
The test system of test [8] is Bel-7402. The test is described as follows: Induction of apoptosis in human Bel7402 cells at 0.15 uM after 48 hrs by propidium iodide staining-based FACS analysis (reference value: 1.67 %). The format is functional. The method, boiled down:
as §1

Test [9] has as its system Bel-7402. The experiment in a line: Induction of apoptosis in human Bel7402 cells assessed as necrotic cells at 0.6 uM after 2 days by Annexin-V/FITC-propidium iodide staining-based flow cytometry (reference value: 1.1 %). In kind it is functional.
Test [10] deals with Bel-7402. The experiment in a line: Induction of apoptosis in human Bel7402 cells assessed as increase in cytochrome C expression after 48 hrs by Western blotting analysis. In kind it is functional, cell-based. The method in brief: as §2
Test [11] concerns Bel-7402. The experiment in a line: Cell cycle arrest in human Bel7402 cells assessed as accumulation at S phase at 0.15 uM after 48 hrs by propidium iodide staining-based FACS analysis (reference value: 39.17 %). The format is functional. The method, boiled down:
as §1

1 compound from ChEMBL document CHEMBL2390862, “Enmein-type diterpenoid analogs from natural kaurene-type oridonin: Synthesis and their antitumor biological evaluation” (Eur J Med Chem, 2013) can be followed below.

As to `C=C1C(=O)[C@@]23C(=O)O[C@H]4CCC(C)(C)[C@H]5[C@H](O)OC[C@@]45[C@@H]2CC[C@@H]1[C@H]3OC(=O)c1ccc(Cl)cc1`, the Activity in the test on Bel-7402 [1] is 28.76%; in the test on Bel-7402 [2] it was 14.3%; with Bel-7402 [3] it was 29.24%; with Bel-7402 [4] it was 8.8%; in the test on Bel-7402 [5], “Dose-dependent effect”; with Bel-7402 [6], 51.07%. Also, the Activity was 15.1% in the test on Bel-7402 [7]; 2.07% with Bel-7402 [8]; 0.7% in the test on Bel-7402 [9]; “Dose-dependent effect” in the test on Bel-7402 [10]; 38.72% in the test on Bel-7402 [11].
